Laboratory results published in ChEMBL document CHEMBL1772954, “Antifungal, cytotoxic and SAR studies of a series of N-alkyl, N-aryl and N-alkylphenyl-1,4-pyrrolediones and related compounds” (Bioorg Med Chem, 2011).
In brackets after ≈: the same amount, converted by molar mass.

Tests used:
Aspergillus niger = experiment: Antifungal activity against Aspergillus niger ATCC 9029; type: functional
How it was run: (§1)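 Broth microdilution per CLSI M38-A2 in RPMI-1640 with MOPS at pH 7.0. Inoculum 1-5 × 10^3 CFU/mL, with twofold compound dilutions spanning 250-0.24 µg/ml (final DMSO <1%). Plates incubated at 35 °C, moist and dark, and read when the control fungus had grown. MIC is total growth inhibition. MFC comes from subculturing clear wells in duplicate onto SDA.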

[1] = test system: Trichophyton mentagrophytes; experiment: Antifungal activity against Trichophyton mentagrophytes ATCC 9972; type: functional
How it was run: (§2)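 Dermatophytes tested by CLSI M38-A2 microdilution in MOPS-buffered RPMI-1640 at pH 7.0. Inoculum 1-5 × 10^3 CFU/mL; compounds 250 to 0.24 µg/ml in twofold steps, final DMSO <1%. Incubated at 28 °C in a moist, dark chamber and read according to control growth. MIC is the lowest concentration with complete inhibition. MFC is the lowest concentration with no growth after duplicate subculture on SDA.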

Candida albicans = experiment: Antifungal activity against Candida albicans ATCC 10213; type: functional
How it was run: (§3)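 CLSI M27-A3 broth microdilution in RPMI-1640 buffered to pH 7.0 with MOPS. Inoculum 1-5 × 10^3 CFU/mL. Compound twofold dilutions from 250 to 0.24 µg/ml, final DMSO <1%. Incubated at 35 °C in a moist, dark chamber and read at 48 h. MIC is the lowest concentration giving total growth inhibition. For MFC, 5 µL from clear wells was plated in duplicate on SDA; MFC is the lowest concentration with no growth.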

Aspergillus fumigatus = experiment: Antifungal activity against Aspergillus fumigatus ATCC 26934; type: functional; how it was run: as §1
Trichophyton rubrum = experiment: Antifungal activity against Trichophyton rubrum C 113 2000; type: functional; how it was run: as §2
Nannizzia gypsea = experiment: Antifungal activity against Microsporum gypseum C 115 2000; type: functional; how it was run: as §2
Aspergillus flavus = experiment: Antifungal activity against Aspergillus flavus ATCC 9170; type: functional; how it was run: as §1
[2] = Cytotoxicity against human erythrocytes assessed as hemolysis by spectrometric analysis; type: cell-based, Erythrocyte
How it was run: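 Human heparinized red blood cells were washed in PBS at pH 7.0 and suspended at 4% in sterile 5% glucose. Compounds from DMSO stocks were diluted in 5% glucose to final concentrations of 250 to 0.24 µg/ml and incubated with the cells at 37 °C. Released hemoglobin was read at 540 nm. HC50 is the concentration giving 50% lysis relative to the drug-free value.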

MCF7 = experiment: Cytotoxicity against human MCF7 cells assessed as cell growth after 2 days by sulforhodamine B assay; type: functional; settings: MCF7, 48 h
How it was run: (§4)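 NCI cell lines were run by the Monks method: cells were plated with compounds from DMSO stocks and incubated 2 days at 37 °C in 5% CO2, in duplicate. Cells were fixed with cold TCA, stained with 0.4% SRB, and the bound dye was solubilized in 10 mM tris-base and read at 515 nm. The zero-day control was subtracted, and GI50 was taken from the curves.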

SF-268 = experiment: Cytotoxicity against human SF268 cells assessed as cell growth after 2 days by sulforhodamine B assay; type: functional; settings: SF-268, 48 h; how it was run: as §4
Saccharomyces cerevisiae = experiment: Antifungal activity against Saccharomyces cerevisiae ATCC 9763; type: functional; how it was run: as §3
NCI-H460 = experiment: Cytotoxicity against human H460 cells assessed as cell growth after 2 days by sulforhodamine B assay; type: functional; settings: NCI-H460, 48 h; how it was run: as §4
Candida tropicalis = experiment: Antifungal activity against Candida tropicalis C 131 2000; type: functional; how it was run: as §3
Cryptococcus neoformans = experiment: Antifungal activity against Cryptococcus neoformans ATCC 32264; type: functional; how it was run: as §3

Structure (SMILES)	MIC (Aspergillus niger)	MIC [1]	MIC (Candida albicans)	MIC (Aspergillus fumigatus)	MIC (Trichophyton rubrum)	MIC (Nannizzia gypsea)	MIC (Aspergillus flavus)	MIC (Saccharomyces cerevisiae)	MFC (Aspergillus niger)	MFC [1]	MFC (Candida albicans)	MFC (Aspergillus fumigatus)	MFC (Trichophyton rubrum)	MFC (Nannizzia gypsea)	MFC (Aspergillus flavus)	HC50 [2]	GI50 (MCF7)	GI50 (SF-268)	MFC (Saccharomyces cerevisiae)	GI50 (NCI-H460)	also measured
O=C1C(Cl)=C(Cl)C(=O)N1CCCCc1ccccc1	15.6 µg/mL (≈ 52.4 µM)	3.9 µg/mL (≈ 13.1 µM)	7.81 µg/mL (≈ 26.2 µM)	31.2 µg/mL (≈ 105 µM)	3.9 µg/mL (≈ 13.1 µM)	15.6 µg/mL (≈ 52.4 µM)	15.6 µg/mL (≈ 52.4 µM)	3.9 µg/mL (≈ 13.1 µM)	15.6 µg/mL (≈ 52.4 µM)	7.81 µg/mL (≈ 26.2 µM)	15.6 µg/mL (≈ 52.4 µM)	62.5 µg/mL (≈ 210 µM)	7.81 µg/mL (≈ 26.2 µM)	31.2 µg/mL (≈ 105 µM)	31.2 µg/mL (≈ 105 µM)	> 250 µg/mL	> 10 µg/mL	> 10 µg/mL	7.81 µg/mL (≈ 26.2 µM)	> 10 µg/mL	MFC (Candida tropicalis): 15.6 µg/mL (≈ 52.4 µM); MIC (Candida tropicalis): 7.81 µg/mL (≈ 26.2 µM); MFC (Cryptococcus neoformans): 3.9 µg/mL (≈ 13.1 µM); MIC (Cryptococcus neoformans): 3.9 µg/mL (≈ 13.1 µM)
CC1=CC(=O)N(Cc2ccccc2)C1=O	62.5 µg/mL (≈ 311 µM)	31.2 µg/mL (≈ 155 µM)	62.5 µg/mL (≈ 311 µM)	31.2 µg/mL (≈ 155 µM)	3.9 µg/mL (≈ 19.4 µM)	3.9 µg/mL (≈ 19.4 µM)	62.5 µg/mL (≈ 311 µM)	31.2 µg/mL (≈ 155 µM)	125 µg/mL (≈ 621 µM)	31.2 µg/mL (≈ 155 µM)	125 µg/mL (≈ 621 µM)	62.5 µg/mL (≈ 311 µM)	7.81 µg/mL (≈ 38.8 µM)	7.81 µg/mL (≈ 38.8 µM)	125 µg/mL (≈ 621 µM)	> 250 µg/mL	> 10 µg/mL	> 10 µg/mL	62.5 µg/mL (≈ 311 µM)	> 10 µg/mL	MFC (Candida tropicalis): 250 µg/mL (≈ 1240 µM); MIC (Candida tropicalis): 125 µg/mL (≈ 621 µM); MFC (Cryptococcus neoformans): 31.2 µg/mL (≈ 155 µM); MIC (Cryptococcus neoformans): 15.6 µg/mL (≈ 77.7 µM)
CC1=CC(=O)N(CCCCc2ccccc2)C1=O	62.5 µg/mL (≈ 257 µM)	31.2 µg/mL (≈ 128 µM)	62.5 µg/mL (≈ 257 µM)	31.2 µg/mL (≈ 128 µM)	3.9 µg/mL (≈ 16 µM)	3.9 µg/mL (≈ 16 µM)	62.5 µg/mL (≈ 257 µM)	31.2 µg/mL (≈ 128 µM)	125 µg/mL (≈ 514 µM)	31.2 µg/mL (≈ 128 µM)	125 µg/mL (≈ 514 µM)	62.5 µg/mL (≈ 257 µM)	15.6 µg/mL (≈ 64.2 µM)	15.6 µg/mL (≈ 64.2 µM)	125 µg/mL (≈ 514 µM)	> 250 µg/mL	> 10 µg/mL	> 10 µg/mL	62.5 µg/mL (≈ 257 µM)	> 10 µg/mL	MFC (Candida tropicalis): 125 µg/mL (≈ 514 µM); MIC (Candida tropicalis): 62.5 µg/mL (≈ 257 µM); MFC (Cryptococcus neoformans): 62.5 µg/mL (≈ 257 µM); MIC (Cryptococcus neoformans): 31.2 µg/mL (≈ 128 µM)
COc1ccc(N2C(=O)C=CC2=O)cc1OC	62.5 µg/mL (≈ 268 µM)	3.9 µg/mL (≈ 16.7 µM)	31.2 µg/mL (≈ 134 µM)	62.5 µg/mL (≈ 268 µM)	3.9 µg/mL (≈ 16.7 µM)	3.9 µg/mL (≈ 16.7 µM)	62.5 µg/mL (≈ 268 µM)	7.81 µg/mL (≈ 33.5 µM)	125 µg/mL (≈ 536 µM)	7.81 µg/mL (≈ 33.5 µM)	62.5 µg/mL (≈ 268 µM)	125 µg/mL (≈ 536 µM)	7.81 µg/mL (≈ 33.5 µM)	7.81 µg/mL (≈ 33.5 µM)	125 µg/mL (≈ 536 µM)	> 250 µg/mL	> 10 µg/mL	> 10 µg/mL	15.6 µg/mL (≈ 67 µM)	> 10 µg/mL	MFC (Candida tropicalis): 15.6 µg/mL (≈ 67 µM); MIC (Candida tropicalis): 15.6 µg/mL (≈ 67 µM); MFC (Cryptococcus neoformans): 15.6 µg/mL (≈ 67 µM); MIC (Cryptococcus neoformans): 7.81 µg/mL (≈ 33.5 µM)

More lines, main results first:

MIC (Aspergillus niger)	MIC [1]	MIC (Candida albicans)	MIC (Aspergillus fumigatus)	MIC (Trichophyton rubrum)	MIC (Nannizzia gypsea)	MIC (Aspergillus flavus)	MIC (Saccharomyces cerevisiae)	Structure (SMILES)	MFC (Aspergillus niger)	MFC [1]	MFC (Candida albicans)	MFC (Aspergillus fumigatus)	MFC (Trichophyton rubrum)	MFC (Nannizzia gypsea)	MFC (Aspergillus flavus)	HC50 [2]	GI50 (MCF7)	GI50 (SF-268)	MFC (Saccharomyces cerevisiae)	GI50 (NCI-H460)	also measured
62.5 µg/mL (≈ 290 µM)	31.2 µg/mL (≈ 145 µM)	62.5 µg/mL (≈ 290 µM)	31.2 µg/mL (≈ 145 µM)	7.81 µg/mL (≈ 36.3 µM)	3.9 µg/mL (≈ 18.1 µM)	62.5 µg/mL (≈ 290 µM)	31.2 µg/mL (≈ 145 µM)	CC1=CC(=O)N(CCc2ccccc2)C1=O	250 µg/mL (≈ 1160 µM)	62.5 µg/mL (≈ 290 µM)	125 µg/mL (≈ 581 µM)	31.2 µg/mL (≈ 145 µM)	15.6 µg/mL (≈ 72.6 µM)	7.81 µg/mL (≈ 36.3 µM)	250 µg/mL (≈ 1160 µM)	> 250 µg/mL	> 10 µg/mL	> 10 µg/mL	62.5 µg/mL (≈ 290 µM)	> 10 µg/mL	MFC (Candida tropicalis): 250 µg/mL (≈ 1160 µM); MIC (Candida tropicalis): 125 µg/mL (≈ 581 µM); MFC (Cryptococcus neoformans): 62.5 µg/mL (≈ 290 µM); MIC (Cryptococcus neoformans): 31.2 µg/mL (≈ 145 µM)
31.2 µg/mL (≈ 136 µM)	15.6 µg/mL (≈ 68.2 µM)	62.5 µg/mL (≈ 273 µM)	15.6 µg/mL (≈ 68.2 µM)	1.95 µg/mL (≈ 8.5 µM)	3.9 µg/mL (≈ 17 µM)	31.2 µg/mL (≈ 136 µM)	15.6 µg/mL (≈ 68.2 µM)	CC1=CC(=O)N(CCCc2ccccc2)C1=O	31.2 µg/mL (≈ 136 µM)	31.2 µg/mL (≈ 136 µM)	125 µg/mL (≈ 545 µM)	31.2 µg/mL (≈ 136 µM)	3.9 µg/mL (≈ 17 µM)	7.81 µg/mL (≈ 34.1 µM)	31.2 µg/mL (≈ 136 µM)	> 250 µg/mL	> 10 µg/mL	> 10 µg/mL	62.5 µg/mL (≈ 273 µM)	> 10 µg/mL	MFC (Candida tropicalis): 125 µg/mL (≈ 545 µM); MIC (Candida tropicalis): 125 µg/mL (≈ 545 µM); MFC (Cryptococcus neoformans): 31.2 µg/mL (≈ 136 µM); MIC (Cryptococcus neoformans): 15.6 µg/mL (≈ 68.2 µM)
